Test results published in article PMC9079187 (ACS nano, 2021).
Like-named read-outs stand apart in the source and are kept apart here. One block for each molecule: values may come before it.

Tests used:
[1] = target: C1C2-NP (C1C2 peptide conjugated to PEG diacid coated Gd nanoparticles, AF647 labeled); assay: MST
[2] = Zeta potential measurement; format: physicochemical; settings: Malvern Zetasizer Nano; with NPs
Dynamic light scattering = format: physicochemical; settings: DLS, Malvern Zetasizer Nano; DPBS pH 7.4, 0.05 mM, filtered 0.22 μm
[3] = target: T1, human claudin-1 expressed in bEnd.3 cells (Homo sapiens, UniProt O95832); format: cell-based; settings: plasmid transfection; NP incubation 4 hrs; fluorescence
T1 sequence (O95832 1-211): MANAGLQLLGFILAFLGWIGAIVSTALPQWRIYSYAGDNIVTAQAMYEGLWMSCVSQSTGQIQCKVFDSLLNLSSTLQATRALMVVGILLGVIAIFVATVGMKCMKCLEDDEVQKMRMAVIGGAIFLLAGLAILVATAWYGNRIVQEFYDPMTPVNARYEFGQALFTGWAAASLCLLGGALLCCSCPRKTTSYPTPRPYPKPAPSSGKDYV
Method in brief: (§1)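 bEnd.3 mouse brain endothelial cells were grown in DMEM. For mouse claudin-1, cells were treated with ethanol (50 mM) to induce expression. For human claudin-1, cells were transfected with a pCMV plasmid encoding it. Cells were then incubated with AF-647-labelled targeted NPs for 4 hrs and imaged by fluorescence. Claudin-1 induction was checked by western blot relative to β-actin.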

human claudin-3 = target: T2, human claudin-3 (Homo sapiens, UniProt O15551); assay: Microscale thermophoresis; format: binding; settings: MST; claudin-3 0.4-14000 nM; C1C2-NP fixed at 70 nM; buffer with 0.1% n-Undecyl-β-D-Maltopyranoside; 23°C
T2 sequence (O15551 1-220): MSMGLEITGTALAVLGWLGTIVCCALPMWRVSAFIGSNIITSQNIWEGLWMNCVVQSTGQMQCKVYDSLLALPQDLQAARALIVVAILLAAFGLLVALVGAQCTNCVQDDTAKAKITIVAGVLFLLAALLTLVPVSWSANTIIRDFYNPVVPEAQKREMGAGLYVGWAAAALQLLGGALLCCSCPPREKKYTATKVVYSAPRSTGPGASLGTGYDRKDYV
Method in brief: (§2)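 Microscale thermophoresis on a Monolith instrument. AF647-labelled test NP was held at 70 nM against titrated human claudin-3 (0.4–14000 nM), claudin-4 (0.8–28000 nM) or claudin-9 (0.6–20000 nM). Buffer was 10 mM Tris-HCl pH 8.0, 100 mM NaCl, 4% glycerol and 0.1% n-undecyl-β-D-maltopyranoside. As a non-specific control, detergent was titrated 10 mM–0.7 μM against 1 μM AF647-labelled control NP.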

human claudin-9 = target: T3, human claudin-9 (Homo sapiens, UniProt O95484); assay: Microscale thermophoresis; format: binding; settings: MST; buffer with 0.1% n-Undecyl-β-D-Maltopyranoside; 23°C; C1C2-NP fixed at 70 nM, claudin-9 0.6-20000 nM
T3 sequence (O95484 1-217): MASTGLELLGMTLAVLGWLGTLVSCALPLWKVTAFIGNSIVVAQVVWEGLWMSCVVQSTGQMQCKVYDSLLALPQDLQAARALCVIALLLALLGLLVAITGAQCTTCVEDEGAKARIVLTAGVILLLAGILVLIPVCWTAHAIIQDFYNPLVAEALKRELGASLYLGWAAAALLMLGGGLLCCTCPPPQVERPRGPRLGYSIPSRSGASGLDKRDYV
Method in brief: as §2

[4] = target: T4, mouse claudin-1 in bEnd.3 cells (Mus musculus, UniProt O88551); assay: In vitro fluorescence imaging of NP binding to bEnd.3 cells; format: cell-based
T4 sequence (O88551 1-211): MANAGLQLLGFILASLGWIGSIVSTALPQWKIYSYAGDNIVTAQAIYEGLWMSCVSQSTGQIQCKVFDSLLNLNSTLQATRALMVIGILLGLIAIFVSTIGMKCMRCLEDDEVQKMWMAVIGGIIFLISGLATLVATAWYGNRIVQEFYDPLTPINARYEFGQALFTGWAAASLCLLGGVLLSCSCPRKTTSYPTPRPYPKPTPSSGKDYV
Method in brief: as §1

[5] = target: T5, claudin-1 on brain endothelial cells (Mus musculus, UniProt O88551); format: in vivo; settings: corpus callosum and hippocampus, confocal, ~2 hrs post-injection
T5 sequence (O88551 1-211): T4 sequence (O88551 1-211)
Method in brief: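 Male and female C57BL/6J mice, 2 and 12 months old, received 100 μL of 0.5 mM test NP by tail vein, then a 100 μL PBS flush. About 2 h after injection they were perfused with 4% PFA and brains fixed 24 h. Sections were blocked 1 h at RT, stained overnight at 4 °C with rat anti-CD31 (1:250) and rabbit anti-claudin-1 (1:100), then AF488/AF555 secondaries (1:250, 2 h, RT) and DAPI. Confocal imaging used a 40x objective; colocalization was quantified with JACoP on ≥3 random fields per region per mouse.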

human claudin-4 = target: T6, human claudin-4 (Homo sapiens, UniProt O14493); assay: Microscale thermophoresis; format: binding; settings: MST; buffer with 0.1% n-Undecyl-β-D-Maltopyranoside; 23°C; C1C2-NP fixed at 70 nM, claudin-4 0.8-28000 nM
T6 sequence (O14493 1-209): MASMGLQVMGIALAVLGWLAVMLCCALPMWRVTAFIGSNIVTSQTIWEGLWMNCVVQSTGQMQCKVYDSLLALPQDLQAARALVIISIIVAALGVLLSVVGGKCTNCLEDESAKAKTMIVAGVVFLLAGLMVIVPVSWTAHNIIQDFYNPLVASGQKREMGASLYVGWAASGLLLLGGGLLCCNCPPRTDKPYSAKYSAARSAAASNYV
Method in brief: as §2

[6] = Biodistribution in peripheral organs by ICP-MS; format: in vivo, mouse; settings: ICP-MS of Gd
Method in brief: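 Male and female C57BL/6J mice, three aged 2 months and three aged 12 months, received 100 μL of 0.5 mM control or targeted Gd-oxide NPs. Transcardial perfusion with ice-cold DPBS followed at 1 hr. Heart, lung, liver, kidneys, spleen, colon and intestine were weighed and digested in HNO3 at 100 °C for 120 minutes. Samples were filtered, diluted and measured for Gd by ICP-MS.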

[7] = test system: hippocampus of middle aged humans; settings: middle aged humans of around 40 years of age; contrast agent; cited from earlier work

Kd [1]: 21 µM
Molecule: recombinant human claudin-1 (from UniProt O95832 1-211) (natural protein)

Molecule: GSQIYMICNQFYTPGGTG [Ocldn207-NP]
Zeta Potential [2]: 3.65±0.19 mV
Hydrodynamic size (Dynamic light scattering): 14.23±0.11 nm

NP binding to bEnd.3 cells transfected to express human claudin-1 [3]: High NP binding
binding to human claudin-3 (in words) (human claudin-3): does not show any binding
binding to human claudin-9 (in words) (human claudin-9): quite weak
NP binding to ethanol-exposed bEnd.3 cells ([4]; ethanol (50mM) induced claudin-1, NP incubation 4 hrs): much higher binding
NP binding to control bEnd.3 cells ([4]; normal culture, low claudin-1 expression, AF-647 modified NPs): no binding
colocalization of claudin-1, CD31 and nanoparticles in brain ([5]; 2-month-old mice): not observed
colocalization of claudin-1, CD31 and nanoparticles in brain ([5]; 12-month-old mice): colocalization
binding to human claudin-4 (in words) (human claudin-4): quite weak
Molecule: SSVSQSTGQIQSKVDSLLNLNSTQATR [C1C2-NP]
Zeta Potential [2]: 7.81±0.38 mV
accumulation in the kidney ([6]; 1 hr post-injection of 100 μL of 0.5 mM NPs, versus control NPs): increased
accumulation in kidneys, 12-month-old compared to 2-month-old mice ([6]; 1 hr post-injection, three mice per age): higher
Hydrodynamic size (Dynamic light scattering): 14.5±0.13 nm

Molecule: CNC[C@H](O)[C@@H](O)[C@H](O)[C@H](O)CO.CNC[C@H](O)[C@@H](O)[C@H](O)[C@H](O)CO.O=C([O-])CN(CCN(CC(=O)[O-])CC(=O)O)CCN(CC(=O)O)C(COCc1ccccc1)C(=O)[O-].[Gd+3] (centres unmarked) [MultiHance]
K^trans, hippocampus [7]: ~ 0.001 min^−1

Molecule: QEFYDPLTPINARYE [Cldn146-NP]
Zeta Potential [2]: 1.62±0.13 mV
Hydrodynamic size (Dynamic light scattering): 13.94±0.08 nm

Molecule: SCVSQSTGQIQCKVFDSLLNLNSTLQAT [Cldn53-NP]
Zeta Potential [2]: 2.24±0.18 mV
Hydrodynamic size (Dynamic light scattering): 13.8±0.11 nm
